Experimental data taken from ChEMBL document CHEMBL4411297, “Discovery, synthesis and anti-atherosclerotic activities of a novel selective sphingomyelin synthase 2 inhibitor” (Eur J Med Chem, 2019).
Activity calls are given as the source filed them. The calls are words filed in the database; no cut-off is given here.

Key:
[1] = Tmax in C57BL/6J mouse at 25 mg/kg/day, ig by HPLC-MS/MS analysis; assay type: ADME, organism-based; settings: in vivo, po
Method in brief: (§1)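 Male C57BL/6J mice (6–8 weeks, ~20 g), fasted 12 h, given a single intragastric dose of 25, 50 or 100 mg/kg in 10% DMSO/30% PEG/0.9% NaCl. Retro-orbital blood at 5 min to 8 h; plasma protein-precipitated with methanol plus internal standard, assayed by LC-MS/MS; noncompartmental analysis. Mean ± SD, n = 6.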

Homo sapiens = species on record: Homo sapiens; assay: Selectivity ratio of IC50 for purified SMS1 (unknown origin) to IC50 for purified SMS2 (unknown origin)
[2] = AUC (0 to infinity) in C57BL/6J mouse at 50 mg/kg/day, ig by HPLC-MS/MS analysis; assay type: ADME, organism-based; set-up: dose 50 mg/kg/day, time infinity, route intragastric; settings: in vivo, po
Method in brief: (§2)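 Male C57BL/6J mice, six to eight weeks old, about 20 g, fasted 12 h with free water. Given a single intragastric dose of 25, 50 or 100 mg/kg in 10% DMSO/30% PEG-100/0.9% NaCl. Blood taken retro-orbitally at 5 min to 8 h. Plasma protein-precipitated with methanol plus internal standard, then HPLC-MS/MS on a C18 column. Noncompartmental analysis, n = 6.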

[3] = AUC (0 to 8 hrs) in C57BL/6J mouse at 50 mg/kg/day, ig by HPLC-MS/MS analysis; assay type: ADME, organism-based; set-up: time < 8 hr, dose 50 mg/kg/day, route intragastric; settings: in vivo, po; method in brief: as §2
Mus musculus [4] = assay: Effect on plasma ALT levels in C57BL/6J mouse at 100 mg/kg/day, ig qd for 7 days measured on day 7; assay type: ADME, organism-based; settings: in vivo, po, 168 h
Method in brief: (§3)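 C57BL/6J mice dosed by gavage at 100 mg/kg once daily for 7 days. Plasma SM sampled on days 0, 3 and 7. Plasma ALT and AST measured on day 7 by automated analyzer. Compared with vehicle, n = 10.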

[5] = Half life in C57BL/6J mouse at 25 mg/kg/day, ig by HPLC-MS/MS analysis; assay type: ADME, organism-based; settings: in vivo, po; method in brief: as §2
Mus musculus [6] = assay: Anti-atherosclerotic activity in apoE knockout mouse fed with western-type diet assessed as reduction in lesions in whole aorta at 12.5 mg/kg/day, ig for 7 weeks by oil-red O staining-based assay relative to control; assay type: functional; set-up: scale not given: the % may be the effect or the level left
Method in brief: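 ApoE KO mice fed Western-type diet, then given 12.5 or 40 mg/kg/day by gavage in 30% PEG-400/10% DMSO/0.9% NaCl for 7 weeks. Aortic root: H&E-stained 4 µm sections, mean lesion area from 6 sections per animal. Whole aorta: en face Oil Red O staining, percentage of area stained. Compared with vehicle, n = 10.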

[7] = Dose normalized AUC (0 to 8 hrs) in C57BL/6J mouse at 100 mg/kg/day, ig by HPLC-MS/MS analysis; assay type: ADME, organism-based; settings: in vivo, po; method in brief: as §2
[8] = Cmax in C57BL/6J mouse at 25 mg/kg/day, ig by HPLC-MS/MS analysis; assay type: ADME, organism-based; set-up: dose 25 mg/kg/day, route intragastric; settings: in vivo, po; method in brief: as §2
[9] = MRT (0 to 8 hrs) in C57BL/6J mouse at 25 mg/kg/day, ig by HPLC-MS/MS analysis; assay type: ADME, organism-based; settings: in vivo, po; method in brief: as §1
Mus musculus [10] = assay: Down regulation of sphingomyelin levels in C57BL/6J mouse plasma at 100 mg/kg/day, ig qd for 7 days measured on day 3 and 7; assay type: functional, organism-based; method in brief: as §3
[11] = Apparent oral clearance in C57BL/6J mouse at 50 mg/kg/day, ig by HPLC-MS/MS analysis; assay type: ADME, organism-based; settings: in vivo; method in brief: as §2
Mus musculus [12] = assay: Anti-atherosclerotic activity in ig dosed apoE knockout mouse fed with western-type diet assessed as reduction in plasma sphingomyelin level; assay type: functional, organism-based
Method in brief: (§4)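 ApoE KO mice on Western-type diet, dosed by gavage at 12.5 or 40 mg/kg/day for 7 weeks, n = 10. Blood collected at 20 weeks of age. Plasma SM measured by a previously reported method. ALT and AST read on an automated biochemical analyzer.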

Mus musculus [13] = assay: Anti-atherosclerotic activity in apoE knockout mouse fed with western-type diet assessed as reduction in plasma SM level at 40 mg/kg/day, ig for 7 weeks relative to control; assay type: functional; set-up: scale not given: the % may be the effect or the level left; method in brief: as §4
Mus musculus [14] = assay: Anti-atherosclerotic activity in apoE knockout mouse fed with western-type diet assessed as reduction in lymphocyte count at 40 mg/kg/day, ig for 7 weeks by flow cytometric analysis relative to control; assay type: functional; set-up: scale not given: the % may be the effect or the level left
Method in brief: (§5)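 ApoE KO mice started at 8 weeks old on Western-type diet for 6 weeks. Then dosed by gavage daily with vehicle, 12.5 or 40 mg/kg for 7 weeks with the diet continued, 10 mice per group. Blood single-cell suspensions stained with antibodies in PBS and analysed by flow cytometry. Mean ± SD, n = 5.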

[15] = Dose normalized AUC (0 to 8 hrs) in C57BL/6J mouse at 25 mg/kg/day, ig by HPLC-MS/MS analysis; assay type: ADME, organism-based; settings: in vivo, po; method in brief: as §2
Mus musculus [16] = assay: Effect on body weight in apoE knockout mouse fed with western-type diet at 12.5 to 40 mg/kg/day, ig for 7 weeks; assay type: ADME, organism-based; settings: in vivo, po, 1176 h
Method in brief: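 ApoE KO mice on Western-type diet, dosed by gavage daily at 12.5 or 40 mg/kg for 7 weeks. Body weight recorded weekly throughout dosing and compared with vehicle, 10 mice per group.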

[17] = Apparent volume of distribution during terminal phase in C57BL/6J mouse at 25 mg/kg/day, ig by HPLC-MS/MS analysis; assay type: ADME, organism-based; settings: in vivo, po, read-out: Vz/F; method in brief: as §2
Mus musculus [18] = assay: Effect on plasma AST levels in C57BL/6J mouse at 100 mg/kg/day, ig qd for 7 days measured on day 7; assay type: ADME, organism-based; settings: in vivo, po, 168 h; method in brief: as §3
Mus musculus [19] = assay: Anti-atherosclerotic activity in apoE knockout mouse fed with western-type diet assessed as reduction in monocyte count at 12.5 mg/kg/day, ig for 7 weeks by flow cytometric analysis relative to control; assay type: functional; set-up: scale not given: the % may be the effect or the level left; method in brief: as §5
Mus musculus [20] = assay: Anti-atherosclerotic activity in apoE knockout mouse fed with western-type diet assessed as reduction in CD11b+/Ly6C++/Ly6G+ dendritic cells at 40 mg/kg/day, ig for 7 weeks by flow cytometric analysis relative to control; assay type: functional; set-up: scale not given: the % may be the effect or the level left; method in brief: as §5
[21] = MRT (0 to infinity) in C57BL/6J mouse at 50 mg/kg/day, ig by HPLC-MS/MS analysis; assay type: ADME, organism-based; settings: in vivo, po; method in brief: as §1
[22] = Half life in C57BL/6J mouse at 100 mg/kg/day, ig by HPLC-MS/MS analysis; assay type: ADME, organism-based; settings: in vivo, po; method in brief: as §2
Mus musculus [23] = assay: Anti-atherosclerotic activity in apoE knockout mouse fed with western-type diet assessed as reduction in macrophage content at 12.5 mg/kg/day, ig for 7 weeks by immunostaining assay relative to control; assay type: functional; set-up: scale not given: the % may be the effect or the level left
Method in brief: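 ApoE KO mice on Western-type diet, dosed by gavage at 12.5 or 40 mg/kg/day for 7 weeks. Aortic root sections 4 µm thick immunostained with MOMA-2: primary antibody 1 h at room temperature, biotinylated secondary, HRP-streptavidin, DAB, hematoxylin counterstain. Stained area quantified and expressed relative to vehicle.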

[24] = AUC (0 to infinity) in C57BL/6J mouse at 25 mg/kg/day, ig by HPLC-MS/MS analysis; assay type: ADME, organism-based; set-up: dose 25 mg/kg/day, time infinity, route intragastric; settings: in vivo, po; method in brief: as §2
Mus musculus [25] = assay: Anti-atherosclerotic activity in apoE knockout mouse fed with western-type diet assessed as reduction in CD4+/CD8+ cell ratio at 12.5 mg/kg/day, ig for 7 weeks by flow cytometric analysis relative to control; assay type: functional; set-up: scale not given: the % may be the effect or the level left; method in brief: as §5

Question: Which results are given for CCc1ccccc1COc1ccccc1C(=O)Nc1cccnc1?
Answer: Tmax [1]: 6.6 min; Ratio IC50 (Homo sapiens): > 1400; AUC(0-inf) [2]: 6790 ng·h/mL; AUC at 8 h [3]: 6260 ng·h/mL; Activity (Mus musculus [4]): Non-Toxic; half-life [5]: 3.22 h; Activity (Mus musculus [6]): 32%; AUC/dose [7]: 0.13 µg·h/mL; Cmax [8]: 2530 ng/mL; MRT [9]: 1.9 h; Activity (Mus musculus [10]): Active; CL/F [11]: 180 mL/min; Activity (Mus musculus [12]): Dose-dependent effect; Activity (Mus musculus [13]): 41%; Activity (Mus musculus [14]): 24%; AUC/dose [15]: 0.08 µg·h/mL; Activity (Mus musculus [16]): Non-Toxic; Vd/F [17]: 51.4 L; Activity (Mus musculus [18]): Non-Toxic; Activity (Mus musculus [19]): 51%; Activity (Mus musculus [20]): 43%; MRT inf [21]: 2.28 h; half-life [22]: 2.51 h; Activity (Mus musculus [23]): 28%; AUC(0-inf) [24]: 2360 ng·h/mL; Activity (Mus musculus [25]): 34%
